The values that follow come from ChEMBL document CHEMBL3351772, “Xenortide Biosynthesis by Entomopathogenic Xenorhabdus nematophila” (J Nat Prod, 2014).

The test system of experiment [1] is Trypanosoma brucei rhodesiense. Description: Antiparasitic activity against Trypanosoma brucei rhodesiense STIB900. It counts as functional, organism-based.
For a further experiment, the system named is L6. As to the kind of experiment: Cytotoxicity against rat L6 cells. It counts as cell-based. Put shortly:
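Rat L6 skeletal myoblasts; cytotoxicity assay run per an earlier published method.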

The subject of the next experiment is Trypanosoma cruzi. As to the kind of experiment: Antiparasitic activity against Trypanosoma cruzi Tulahuen C4. The experiment is classed as functional, organism-based.
In a further experiment the test system is Leishmania donovani. As to the kind of experiment: Antiparasitic activity against Leishmania donovani. The experiment is classed as functional, organism-based. The method, boiled down:
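Leishmania donovani strain MHOM-ET-67/L82; assay run per an earlier published method.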

Another experiment concerns Plasmodium falciparum. As to the kind of experiment: Antiparasitic activity against Plasmodium falciparum NF54. It counts as functional, organism-based.

Square brackets hold non-standard residues; d marks the D form. Peptide text beside a SMILES is read from it. * marks the point of attachment. NMeF = CN[C@@H](Cc1ccccc1)C(=O)O; NMeL = CN[C@@H](CC(C)C)C(=O)O; NHPhenethyl = c1ccc(CCN*)cc1; NMeV = CN[C@H](C(=O)O)C(C)C

Turning to `CN[C@H](C(=O)N(C)[C@@H](Cc1ccccc1)C(=O)NCCc1c[nH]c2ccccc12)C(C)C`, the IC50 (as a rule, the concentration that gives 50% inhibition) in experiment [1] was found to be 4.92 µM; in the experiment on L6, 85.6 µM; in the experiment on Trypanosoma cruzi, 52.7 µM; in the experiment on Leishmania donovani, 17.3 µM; in the experiment on Plasmodium falciparum, 7.66 µM.
Turning to `CN[C@H](C(=O)N(C)[C@@H](Cc1ccccc1)C(=O)NCCc1ccccc1)C(C)C` (H-[NMeV]-[NMeF]-NHPhenethyl), the half-inhibitory concentration (IC50) in experiment [1] is 89.2 µM; in the experiment with L6, more than 253 µM; with Trypanosoma cruzi, 132 µM; in the experiment with Leishmania donovani, 25 µM; in the experiment with Plasmodium falciparum, more than 126 µM.
`CCCCCCCCCCCCCCCCOP(=O)([O-])OCC[N+](C)(C)C` [MILTEFOSINE]: in the experiment on Leishmania donovani, the half-maximal inhibitory concentration (IC50) was 0.459 µM.
With `CN[C@@H](CC(C)C)C(=O)N(C)[C@@H](Cc1ccccc1)C(=O)NCCc1ccccc1` [XENORTIDE A] (H-[NMeL]-[NMeF]-NHPhenethyl), the IC50 in experiment [1] came out at 22.5 µM; in the experiment on L6 it was 116 µM; in the experiment on Trypanosoma cruzi, 46.4 µM; in the experiment on Leishmania donovani it was 124 µM; with Plasmodium falciparum, 19.2 µM.
Take `CN[C@@H](CC(C)C)C(=O)N(C)[C@@H](Cc1ccccc1)C(=O)NCCc1c[nH]c2ccccc12` [XENORTIDE B]: the concentration for half-maximal inhibition (IC50) was 1.57 µM in experiment [1]; 13.7 µM in the experiment on L6; 11.7 µM in the experiment with Trypanosoma cruzi; 111 µM with Leishmania donovani; 0.76 µM in the experiment on Plasmodium falciparum.
